Experiments:
Acetylcholinesterase = target: T1, Acetylcholinesterase (Rattus norvegicus, UniProt P37136); test: Inhibition of AChE in rat cortex after 15 mins by modified Ellman's method
T1 sequence (P37136 whole entry): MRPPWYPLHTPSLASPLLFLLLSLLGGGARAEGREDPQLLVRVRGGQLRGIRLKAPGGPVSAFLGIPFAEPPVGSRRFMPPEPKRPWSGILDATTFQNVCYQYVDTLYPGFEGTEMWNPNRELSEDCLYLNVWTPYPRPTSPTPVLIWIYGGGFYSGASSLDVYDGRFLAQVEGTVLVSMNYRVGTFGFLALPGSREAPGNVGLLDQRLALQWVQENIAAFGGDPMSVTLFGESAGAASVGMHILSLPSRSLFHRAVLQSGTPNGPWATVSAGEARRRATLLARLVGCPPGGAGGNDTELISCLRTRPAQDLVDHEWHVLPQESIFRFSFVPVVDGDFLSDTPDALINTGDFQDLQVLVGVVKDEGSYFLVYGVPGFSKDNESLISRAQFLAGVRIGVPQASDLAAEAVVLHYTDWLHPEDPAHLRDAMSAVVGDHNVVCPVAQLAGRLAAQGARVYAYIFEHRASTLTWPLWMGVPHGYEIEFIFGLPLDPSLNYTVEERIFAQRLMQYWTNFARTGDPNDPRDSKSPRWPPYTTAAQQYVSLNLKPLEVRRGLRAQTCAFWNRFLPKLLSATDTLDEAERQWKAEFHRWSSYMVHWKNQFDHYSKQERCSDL

Butyrylcholinesterase = Butyrylcholinesterase (Rattus norvegicus, UniProt Q9JKC1); test: Inhibition of BChE in rat serum after 15 mins by modified Ellman's method; assay type: cell-free
Outline: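 Enzyme source was rat serum. Substrate butyrylthiocholine iodide 0.4 mmol/L in sodium phosphate buffer ([…]). Serum was incubated with the test compound at several concentrations at 37 °C for 15 min. Activity was read spectrophotometrically by a modified Ellman method, with IC50 derived from the concentration series.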

Sequence of Butyrylcholinesterase (Q9JKC1 whole entry): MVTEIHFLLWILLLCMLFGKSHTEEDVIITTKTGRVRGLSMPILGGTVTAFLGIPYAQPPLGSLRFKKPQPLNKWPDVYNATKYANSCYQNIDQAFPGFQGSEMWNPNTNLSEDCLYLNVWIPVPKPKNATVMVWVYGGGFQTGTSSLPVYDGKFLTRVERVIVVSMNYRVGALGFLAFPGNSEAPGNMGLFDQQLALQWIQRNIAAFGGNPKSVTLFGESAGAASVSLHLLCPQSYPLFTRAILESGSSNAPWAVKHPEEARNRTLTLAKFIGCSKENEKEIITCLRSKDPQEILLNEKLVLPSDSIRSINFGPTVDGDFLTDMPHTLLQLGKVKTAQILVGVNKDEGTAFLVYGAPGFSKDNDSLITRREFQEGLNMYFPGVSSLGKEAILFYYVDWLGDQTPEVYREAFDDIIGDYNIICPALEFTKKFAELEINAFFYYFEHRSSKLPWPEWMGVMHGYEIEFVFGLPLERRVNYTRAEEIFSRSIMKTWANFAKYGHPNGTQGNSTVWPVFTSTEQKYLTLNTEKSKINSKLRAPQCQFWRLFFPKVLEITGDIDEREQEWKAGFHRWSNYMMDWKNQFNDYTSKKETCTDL

| Compound | IC50 (Acetylcholinesterase) | IC50 (Butyrylcholinesterase) |
| --- | --- | --- |
| COc1cc2oc(-c3ccc(CN4CCCC4)cc3)cc(=O)c2cc1OC | 0.055 µM | 89.7 µM |
| CCN(C)Cc1ccc(/C=C/C(=O)c2cc(OC)c(OC)cc2O)cc1 | 0.126 µM | > 100 µM |
| CCN(CC)Cc1ccc(/C=C/C(=O)c2cc(OC)c(OC)cc2O)cc1 | 0.103 µM | > 100 µM |
| CCN(CC)Cc1cccc(/C=C/C(=O)c2cc(OC)c(OC)cc2O)c1 | 1.61 µM | > 100 µM |
| COc1cc(O)c(C(=O)/C=C/c2ccc(CN3CCCC3)cc2)cc1OC | 0.037 µM | > 100 µM |
| COc1cc(O)c(C(=O)/C=C/c2cccc(CN3CCCC3)c2)cc1OC | 0.047 µM | 77.3 µM |
| COc1cc(O)c(C(=O)/C=C/c2ccc(CN3CCCCC3)cc2)cc1OC | 0.122 µM | > 100 µM |
| CCN(C)Cc1ccc(-c2cc(=O)c3cc(OC)c(OC)cc3o2)cc1 | 0.336 µM | > 100 µM |
| CCN(CC)Cc1ccc(-c2cc(=O)c3cc(OC)c(OC)cc3o2)cc1 | 0.639 µM | 64.6 µM |
| CCN(CC)Cc1cccc(-c2cc(=O)c3cc(OC)c(OC)cc3o2)c1 | 5.99 µM | > 100 µM |
| COc1cc2oc(-c3cccc(CN4CCCC4)c3)cc(=O)c2cc1OC | 0.704 µM | > 100 µM |
| COc1cc2oc(-c3ccc(CN4CCCCC4)cc3)cc(=O)c2cc1OC | 0.034 µM | 75.2 µM |
| CCN(C)Cc1ccc(C2CC(=O)c3cc(OC)c(OC)cc3O2)cc1 (stereo not drawn) | 4.67 µM | > 100 µM |
| CCN(CC)Cc1ccc(C2CC(=O)c3cc(OC)c(OC)cc3O2)cc1 (stereo not drawn) | 4.97 µM | > 100 µM |
| CCN(CC)Cc1cccc(C2CC(=O)c3cc(OC)c(OC)cc3O2)c1 (stereo not drawn) | 172 µM | > 100 µM |
| COc1cc2c(cc1OC)C(=O)CC(c1ccc(CN3CCCC3)cc1)O2 (stereo not drawn) | 1.24 µM | 68.2 µM |
| COc1cc2c(cc1OC)C(=O)CC(c1cccc(CN3CCCC3)c1)O2 (stereo not drawn) | 5.36 µM | > 100 µM |
| COc1cc2c(cc1OC)C(=O)CC(c1ccc(CN3CCCCC3)cc1)O2 (stereo not drawn) | 0.248 µM | 48 µM |
| CCN(C)Cc1ccc(-c2coc3cc(OC)c(OC)cc3c2=O)cc1 | 0.171 µM | 61 µM |
| CCN(CC)Cc1ccc(-c2coc3cc(OC)c(OC)cc3c2=O)cc1 | 0.599 µM | > 100 µM |
| CCN(CC)Cc1cccc(-c2coc3cc(OC)c(OC)cc3c2=O)c1 | 0.56 µM | > 100 µM |
| COc1cc2occ(-c3ccc(CN4CCCC4)cc3)c(=O)c2cc1OC | 0.004 µM | 18.3 µM |
| COc1cc2occ(-c3cccc(CN4CCCC4)c3)c(=O)c2cc1OC | 0.07 µM | > 100 µM |
| COc1cc2occ(-c3ccc(CN4CCCCC4)cc3)c(=O)c2cc1OC | 0.068 µM | > 100 µM |

Source: ChEMBL document CHEMBL1152562, “Design, synthesis and evaluation of flavonoid derivatives as potent AChE inhibitors” (Bioorg Med Chem, 2009)
